# This excerpt belongs to a sample that is enriched for hits.
# L major viab: Leishmania major promastigote growth inhibition, primary screen. 200,000 compounds, 9% hits. inhibition, % at 10 µM. AID 1063, 2008. Leishmania major promastigotes, resazurin fluorescence viability;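 also: promastigotes grown with compound for 44 hours at 28 °C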
# PfGluPho inh: PfG6PD enzyme inhibitors, primary screen, biochemical, fluorescence intensity, uHTS; 350,000 compounds, 0.78% hits; inhibition, % at 20 µM; PfGluPho enzyme, NADPH resazurin-diaphorase fluorescence; glucose-6-phosphate dehydrogenase-6-phosphogluconolactonase (Plasmodium falciparum 3D7); AID 504690, 2011;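 active = inhibition reaching at least a set limit at 20 µM in the primary screen, cut at about 59% in these data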;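 also: 0% = DMSO wells with substrate and 100% = DMSO wells lacking glucose-6-phosphate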
# Redox H2O2 prof: compounds producing H2O2 with reducing agent – biochemical, NIH compound library profiling, artefact control for MLSCN library redox annotation, primary screen; DTT-dependent redox cycling H2O2, phenol red/HRP absorbance; 100% = 100 µM peroxide control, 0% = buffer; activation, % at 10 µM; 200,000 compounds, 0.03% hits; AID 878, 2007;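 active = activation of at least 50% relative to the plate's high and low controls in the primary single-dose screen; inactive = activation below 50%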;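 also: compound incubated with DTT at 0.8 mM final as the reducing agent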
# G6PDH CS: L. mesenteroides G6PDH inhibitors, counter-screen for G6PDH-coupled screening assays, biochemical, Leuconostoc mesenteroides enzyme | Purified L. mesenteroides G6PDH, diaphorase/resazurin coupled fluorescence, 45 min | inhibition, % at 5 µM | 200,000 compounds, 0.12% hits | AID 1020, 2008
# Diaph inh CS: diaphorase inhibitors and chemical oxidizers, primary screen, counter-screen for diaphorase-coupled primary assays, biochemical, uHTS, resorufin fluorescence | diaphorase resazurin-to-resorufin fluorescence, NADH, 16 min; bacterial (C. kluyveri) enzyme, not human | inhibition, % at 20 µM | 190,000 compounds, 0.69% hits | AID 1217, 2008;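 active = primary screen inhibition at 20 µM above a set limit, cut at about 50% in these data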;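 also: plate controls were DMSO with full reaction for no effect and wells lacking NADH for full effect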
#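 Test system: Clostridium kluyveri diaphorase enzyme / Quantity: diaphorase at 0.14 U/mL in enzyme working solution / Incubation: 16-min room-temperature incubation before reading / Benchmarks: NADH-free wells as positive control, DMSO-only neutral wells / Signal: resorufin fluorescence 544/590 nm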
# Diaph act CS: compounds boosting diaphorase resazurin reduction – biochemical, uHTS, resorufin fluorescence, counter-screen for diaphorase-coupled primary assays, primary screen | Diaphorase/resazurin coupled assay, 16 min; stronger effect = higher value; 1 = vehicle wells, 0 = NADH-free wells | 190,000 compounds, 0.005% hits | AID 1229, 2008 | activation factor at 20 µM;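 active = diaphorase activity raised at least twofold by the compound at 20 µM; inactive = activation factor below 2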
#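 Material: Clostridium kluyveri diaphorase, purified enzyme; Quantity: enzyme 0.07 U/mL final; Medium: HEPES pH 7.4 buffer with MgCl2 and Tween 20; Dosing: single compound dose of 20 µM, 1% DMSO final; Schedule: 16 min reaction at room temperature; Measured by: red resorufin fluorescence at 544/590 nm excitation/emission.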
# * marks the source's active call; other numbers are inactive results; nt = not tested or not shown. Rule as the data show it, unless noted: active = inhibition above about 50%; inactive = the rest.
SMILES,L major viab,PfGluPho inh,Redox H2O2 prof,G6PDH CS,Diaph inh CS,Diaph act CS
CCc1n[nH]c(=S)n1/N=C/c1cc(Br)c(OC)cc1OC,-5,15,0,-6,11,0.9
CC1=NOC(=O)/C1=C/c1ccc(-c2ccc(Cl)cc2)o1,100*,nt,6,0,16,0.8
Cc1cc(C)cc(C(=O)NC(CC(N)=O)c2ccc(NC3CCCC3)c([N+](=O)[O-])c2)c1 (centres undefined),nt,-4,nt,nt,nt,nt
CCc1ccc(S(=O)(=O)Nc2ccc(O)c3ccccc23)cc1,nt,10,nt,nt,nt,nt
Cc1nc(NC(=O)c2ccccc2)sc1-c1csc(NCCc2ccccc2)n1,100*,11,1,1,16,0.8
Cc1cccc2cc(C(c3nnnn3CC3CCCO3)N3CCCc4ccccc43)c(=O)[nH]c12 (centres undefined),35,-2,2,5,60*,0.4
CCNc1nc2c(c(=O)[nH]c(=O)n2C)n1Cc1ccc(F)cc1,-6,6,-1,20,0,1
Cc1ccc(C(=O)NCCN2C3=NC[C@H](C(C)C)N3C[C@H]2Cc2ccc(O)cc2)cc1Br,5,-8,1,6,10,0.9
Cc1ccc(CNC(=O)Cn2nnc(C(=O)Nc3cccc(C)c3C)c2N)cc1,nt,10,nt,nt,nt,nt
O=S(=O)(NC(=S)c1ccccc1)c1ccccc1,nt,13,nt,nt,nt,nt
COc1ccc2cc(CN(CCc3ccccc3)Cc3nnnn3CC3CCCO3)c(=O)[nH]c2c1 (centres undefined),100*,19,-1,3,1,1
O=S(=O)(c1ccc2ccccc2c1)N1CCN(C2CCN(Cc3ccccc3)CC2)CC1,97*,-8,1,7,14,0.9
CN1C(=O)NC(NC(=O)c2cccs2)(C(F)(F)F)C1=O (centres undefined),-6,-5,0,17,9,0.9
COc1ccc(-c2cc(C#N)nc(N3CCNCC3)n2)cc1,100*,6,0,8,-63,1.6
CCOCCN1CCN(c2c(C)c(C)nc3cc(-c4cc(OC)cc(OC)c4)nn23)CC1,83*,25,0,1,4,1
CCN(C(=O)c1coc(=O)c(Br)c1)c1ccc2c(c1)OCO2,6,50,0,27,66*,0.3
CCOc1cc(CNCCO)cc(Br)c1OCc1ccc(Cl)cc1Cl,101*,35,2,-1,-28,1.3
CC(C)[C@H](NC(=O)[C@@H]1Cc2ccccc2CN1)C(=O)Nc1ccc2c(c1)OCO2,nt,22,nt,nt,nt,nt
CCOC(=O)C1(CCOc2ccccc2)CCN(Cc2cccc3c2OCO3)CC1,91*,0,0,2,13,0.9
COC(=O)c1c(C)nn(-c2ccccc2)c1N,-3,19,1,15,-2,1
Cc1ccc(NC(=O)C(Nc2cccc(C)c2)c2ccccc2)cc1 (centres undefined),59*,19,0,13,7,0.9
O=S(=O)(Nc1nc2ccccc2nc1Nc1ccc2c(c1)OCCO2)c1cccs1,53*,-32,1,0,34,0.7
Cc1ccc(C(=O)/C=C/c2ccc(F)cc2)o1,98*,11,0,-1,-1,1
OCCCNc1ncnc2c1cnn2-c1ccc(Cl)cc1,nt,15,nt,nt,nt,nt
O=C(NCC1COc2ccccc2O1)c1ccc(Cl)cc1 (centres undefined),0,3,1,-2,13,0.9
SMILES,L major viab,PfGluPho inh,Redox H2O2 prof,G6PDH CS,Diaph inh CS,Diaph act CS
CCc1cccc(C)c1NC(=O)C1=C(C(=O)O)CCCC1,-5,-6,2,2,-1,1
NS(=O)(=O)c1cccnc1Nc1c(Cl)cccc1Cl,2,9,0,3,9,0.9
COc1cccc(/C=C(/C(=O)OCC(=O)NC2CCCC(C)C2C)c2ccccc2)c1 (centres undefined),96*,3,nt,3,21,0.8
CN(CC(=O)Nc1ccccc1C(F)(F)F)C(=O)c1ccc(-c2ccc(Cl)cc2)o1,nt,11,nt,nt,nt,nt
Cc1cccc2cc3c(N)c(C(=O)N4CCc5ccccc54)sc3nc12,0,5,0,6,24,0.8
CC(C)CNC(=O)NC(=O)COC(=O)c1cccc(NS(=O)(=O)c2ccc(F)c(F)c2)c1,0,-24,0,-8,15,0.8
CCN(CC(=O)Nc1c(F)cccc1F)C(=O)c1cccc(S(=O)(=O)N(C)c2ccccc2)c1,nt,-2,nt,nt,nt,nt
CCOC(=O)c1c(NC(=O)CN2CCN(C)CC2)sc(C(=O)Nc2ccccc2)c1C,99*,9,-1,2,-2,1
CC(=O)N(c1ccc(C)cc1)S(=O)(=O)c1ccc(Cl)cc1,8,24,0,3,12,0.9
CCc1ccc(NC(=O)C(CC)Sc2nc3cc4c(cc3c(=O)n2Cc2ccco2)OCO4)cc1 (centres undefined),9,-7,0,-1,12,0.9
CCCCCCn1c(=O)c(F)cn(Cc2ccc(OC)c([N+](=O)[O-])c2)c1=O,91*,-7,2,13,14,0.9
Clc1ccc(OCCSc2ncccn2)c(Br)c1,1,-6,0,10,24,0.8
O=C(Nc1ccc(C(=O)O)cc1)/C(=C\c1ccc2c(c1)OCO2)NC(=O)c1ccccc1Cl,nt,-7,nt,nt,nt,nt
O=C(CCNC(=O)c1ccco1)Nc1ccc(N2CCOCC2)cc1,-6,8,-1,5,6,0.9
N#CCCN(C(=O)CCl)c1cccc(Cl)c1,51*,-2,0,2,10,0.9
Cc1ccc(-c2nn(-c3ccccc3)cc2NC(=O)CCl)cc1,93*,8,0,-4,-2,1
COc1ccccc1Oc1c(C)oc2c(CN3CCOCC3)c(O)ccc2c1=O,nt,-17,nt,nt,nt,nt
O=S(=O)(c1ccc(-c2csc(-c3cccnc3)n2)cc1)N1CCOCC1,68*,-7,-1,-4,8,0.9
Cn1c(N)c(C(=O)COC(=O)/C=C/c2ccc(Cl)c(Cl)c2)c(=O)n(C)c1=O,nt,15,nt,nt,nt,nt
Cc1ccc(S(=O)(=O)Nc2cccc3cccnc23)cc1,100*,24,0,11,11,0.9
Cc1ccccc1NC(=O)c1ccc(CN2CCC(Cc3ccccc3)CC2)cc1,53*,12,2,4,6,0.9
CCCCCn1c(=O)c(F)cn(Cc2ccc(OC)c([N+](=O)[O-])c2)c1=O,5,13,2,-4,10,0.9
COCCSc1nc(N)c2c3c(sc2n1)CN(C)CC3,nt,9,nt,nt,nt,nt
